In ChEMBL document CHEMBL1124094, “Synthesis and pharmacological activity of angiotensin converting enzyme inhibitors: N-(mercaptoacyl)-4-substituted-(S)-prolines” (J Med Chem, 1988):
Calls of active or inactive are those of the source. The rule behind the calls is not given here.

Legend:
[1] = molecular target: T1, Angiotensin-converting enzyme (Rattus norvegicus) (UniProt P47820); assay: In vivo inhibition of Angiotensin I converting enzyme at […] in anaesthetized rats.;z denotes 'Inactive'; assay type: organism-based
T1 sequence (whole entry): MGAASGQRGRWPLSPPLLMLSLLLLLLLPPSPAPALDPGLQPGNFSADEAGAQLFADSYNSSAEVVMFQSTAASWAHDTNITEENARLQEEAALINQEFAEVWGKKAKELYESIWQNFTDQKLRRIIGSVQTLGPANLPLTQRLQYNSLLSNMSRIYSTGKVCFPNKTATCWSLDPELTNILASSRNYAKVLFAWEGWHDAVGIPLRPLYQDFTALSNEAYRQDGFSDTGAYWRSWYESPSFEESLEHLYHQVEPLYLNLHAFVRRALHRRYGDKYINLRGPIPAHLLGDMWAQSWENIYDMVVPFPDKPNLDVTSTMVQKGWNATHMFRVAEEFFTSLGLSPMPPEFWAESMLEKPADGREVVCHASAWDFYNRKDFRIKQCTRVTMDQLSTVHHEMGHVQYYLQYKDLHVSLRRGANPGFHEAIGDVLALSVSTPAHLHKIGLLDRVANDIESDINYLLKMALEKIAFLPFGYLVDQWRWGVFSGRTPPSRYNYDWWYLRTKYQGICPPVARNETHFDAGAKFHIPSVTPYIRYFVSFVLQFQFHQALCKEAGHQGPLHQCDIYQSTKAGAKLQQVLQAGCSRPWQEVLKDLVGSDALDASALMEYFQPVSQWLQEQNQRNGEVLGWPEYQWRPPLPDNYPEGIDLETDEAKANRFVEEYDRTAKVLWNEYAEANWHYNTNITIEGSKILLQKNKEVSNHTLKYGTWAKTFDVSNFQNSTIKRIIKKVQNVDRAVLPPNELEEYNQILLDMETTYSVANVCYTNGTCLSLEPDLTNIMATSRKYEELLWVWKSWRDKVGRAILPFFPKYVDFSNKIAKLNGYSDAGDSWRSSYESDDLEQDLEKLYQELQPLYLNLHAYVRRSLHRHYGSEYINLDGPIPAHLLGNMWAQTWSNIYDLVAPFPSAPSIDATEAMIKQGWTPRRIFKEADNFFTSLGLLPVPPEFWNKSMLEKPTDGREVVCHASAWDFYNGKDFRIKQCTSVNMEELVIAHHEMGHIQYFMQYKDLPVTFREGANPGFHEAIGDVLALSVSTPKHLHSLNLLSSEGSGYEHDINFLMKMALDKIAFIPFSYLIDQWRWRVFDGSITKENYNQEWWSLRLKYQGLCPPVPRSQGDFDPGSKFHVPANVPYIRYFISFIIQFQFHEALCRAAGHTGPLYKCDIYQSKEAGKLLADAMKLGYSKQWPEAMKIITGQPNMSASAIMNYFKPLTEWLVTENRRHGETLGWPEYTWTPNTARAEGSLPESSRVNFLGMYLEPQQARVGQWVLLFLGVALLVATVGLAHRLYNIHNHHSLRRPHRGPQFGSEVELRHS
Outline: (§1)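 Sprague–Dawley rats under inactin (100 mg/kg) or dial urethane; carotid and jugular cannulas, arterial blood pressure recorded. Angiotensin I response as percent of control; ID50 by linear regression.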

[2] = molecular target: T2, Angiotensin-converting enzyme (Oryctolagus cuniculus) (UniProt P12822); assay: In vitro inhibition of Angiotensin I converting enzyme relative to captopril(=1)
T2 sequence (whole entry): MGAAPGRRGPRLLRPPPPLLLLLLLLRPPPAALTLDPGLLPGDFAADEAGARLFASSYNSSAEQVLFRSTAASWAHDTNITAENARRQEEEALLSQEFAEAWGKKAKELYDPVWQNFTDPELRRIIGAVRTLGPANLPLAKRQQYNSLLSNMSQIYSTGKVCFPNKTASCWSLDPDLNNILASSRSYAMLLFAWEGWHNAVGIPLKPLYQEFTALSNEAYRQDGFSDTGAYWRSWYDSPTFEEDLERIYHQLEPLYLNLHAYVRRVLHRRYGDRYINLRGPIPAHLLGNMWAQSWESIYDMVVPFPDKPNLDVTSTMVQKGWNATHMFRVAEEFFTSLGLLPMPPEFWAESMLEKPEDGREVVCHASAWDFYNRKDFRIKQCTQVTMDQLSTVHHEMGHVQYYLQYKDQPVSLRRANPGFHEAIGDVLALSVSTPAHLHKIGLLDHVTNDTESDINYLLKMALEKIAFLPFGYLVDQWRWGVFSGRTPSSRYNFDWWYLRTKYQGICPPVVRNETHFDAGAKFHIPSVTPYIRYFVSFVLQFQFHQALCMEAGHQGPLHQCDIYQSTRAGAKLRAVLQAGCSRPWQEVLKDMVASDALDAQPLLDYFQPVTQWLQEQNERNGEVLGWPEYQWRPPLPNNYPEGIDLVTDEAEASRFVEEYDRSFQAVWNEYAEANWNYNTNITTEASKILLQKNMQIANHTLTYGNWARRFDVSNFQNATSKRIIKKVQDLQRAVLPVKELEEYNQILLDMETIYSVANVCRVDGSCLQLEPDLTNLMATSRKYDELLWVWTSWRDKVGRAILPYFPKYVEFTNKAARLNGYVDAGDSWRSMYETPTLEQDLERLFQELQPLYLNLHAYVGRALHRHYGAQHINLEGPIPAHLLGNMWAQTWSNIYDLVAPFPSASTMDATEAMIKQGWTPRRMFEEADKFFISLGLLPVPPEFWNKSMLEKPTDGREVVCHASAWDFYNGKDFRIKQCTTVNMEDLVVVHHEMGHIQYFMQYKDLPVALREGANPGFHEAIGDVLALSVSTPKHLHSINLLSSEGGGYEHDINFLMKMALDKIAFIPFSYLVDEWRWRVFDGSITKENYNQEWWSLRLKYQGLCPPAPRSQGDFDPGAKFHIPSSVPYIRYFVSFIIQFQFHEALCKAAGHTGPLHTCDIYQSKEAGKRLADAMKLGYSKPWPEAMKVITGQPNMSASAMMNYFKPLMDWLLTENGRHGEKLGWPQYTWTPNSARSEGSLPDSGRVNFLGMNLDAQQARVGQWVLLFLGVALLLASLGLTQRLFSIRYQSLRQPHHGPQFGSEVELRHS
Outline: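 Crude ACE from rabbit lung acetone powder extracted in 50 mM potassium phosphate pH 8.3, spun 40000g. Final assay: 100 mM phosphate pH 8.3, 300 mM NaCl, 5 mM hippuryl-His-Leu; enzyme added last, 30 min at 37 °C, stopped with HCl. Hippuric acid extracted into EtOAc, dried, redissolved in water, read by absorbance.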

[3] = molecular target: T1, Angiotensin-converting enzyme (Rattus norvegicus); assay: Compound was tested for bradykinin potentiation at 0.1 ug/kg dose; assay type: functional
[4] = molecular target: T1, Angiotensin-converting enzyme (Rattus norvegicus); assay: In vivo inhibition of Angiotensin I converting enzyme at 100 ug/kg in anaesthetized rats; assay type: organism-based; outline: as §1
[5] = molecular target: T1, Angiotensin-converting enzyme (Rattus norvegicus); assay: (§2) In vivo inhibition of Angiotensin I converting enzyme in anaesthetized rats; assay type: organism-based; outline: as §1
[6] = molecular target: T1, Angiotensin-converting enzyme (Rattus norvegicus); assay: In vivo inhibition of Angiotensin I converting enzyme at 100ug/Kg in anaesthetized rats;o denotes 'Inactive'; assay type: organism-based; outline: as §1
[7] = molecular target: T1, Angiotensin-converting enzyme (Rattus norvegicus); assay: In vivo inhibition of Angiotensin I converting enzyme at […] in anaesthetized rats;z denotes 'Inactive'; assay type: organism-based; outline: as §1
[8] = molecular target: T1, Angiotensin-converting enzyme (Rattus norvegicus); assay: as §2; assay type: organism-based; remark: listed apart in the source
Rattus norvegicus [9] = assay: Compound was tested orally on the spontaneous hypertensive rat and blood pressure noted at half-hour interval; assay type: functional
Outline: (§3)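 Spontaneously hypertensive rats; drug in 0.4% methylcellulose, or water, saline or 5% ethanol. Aortic catheter via caudal artery under ether, rats conscious in restrainers; pressure averaged over 30 min, heart rate from pulse trace. Dosed after about 90 min, usually followed for 4 h.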

[10] = molecular target: T1, Angiotensin-converting enzyme (Rattus norvegicus); assay: In vivo inhibition of Angiotensin I converting enzyme at 100ug/Kg in anaesthetized rats;z denotes 'Inactive'; assay type: organism-based; outline: as §1
Rattus norvegicus [11] = assay: Compound was tested for bradykinin potentiation at 0.1 ug/kg dose.; assay type: functional
Rattus norvegicus [12] = species on record: Rattus norvegicus; assay: Compound was tested peroral on the spontaneous hypertensive rat; assay type: functional; outline: as §3

Compound	relative potency [2]	Delta blood pressure [3]	further results
CC(CS)C(=O)N1C[C@@H](OCc2ccccc2)C[C@H]1C(=O)O (stereo not given in full)	0.56	40 mmHg	ID50 [1]: Inactive at 100 ug/kg
CC(CS)C(=O)N1C[C@@H](F)C[C@H]1C(=O)O (stereo not given in full)	–	–	ID50 [4]: 0.581 mg/kg
CC(CS)C(=O)N1C[C@@H](Sc2ccccc2)C[C@H]1C(=O)O (stereo not given in full)	–	22 mmHg	ID50 [5]: 0.544 mg/kg
CC(CS)C(=O)N1C[C@H](Oc2ccc(Cl)cc2)C[C@H]1C(=O)O (stereo not given in full)	–	23 mmHg	ID50 [6]: inactive
CC(CS)C(=O)N1C[C@@H](C#N)C[C@H]1C(=O)O (stereo not given in full)	–	47 mmHg	ID50 [6]: inactive
CC(CS)C(=O)N1C[C@@H](SCc2ccccc2)C[C@H]1C(=O)O (stereo not given in full)	–	5 mmHg	ID50 [7]: Inactive at 100 ug/kg
CC(CS)C(=O)N1CC2(C[C@H]1C(=O)O)OCC(C)(C)CO2 (stereo not given in full)	1	46 mmHg	ID50 [8]: 0.359 mg/kg; Delta blood pressure (Rattus norvegicus [9]): 25 mmHg
CO[C@@H]1C[C@@H](C(=O)O)N(C(=O)C(C)CS)C1 (stereo not given in full)	0.5	–	ID50 [5]: 1.21 mg/kg
CC(CS)C(=O)N1C[C@@H](SC2CCCCC2)C[C@H]1C(=O)O (stereo not given in full)	–	6 mmHg	ID50 [10]: Inactive at 100 ug/kg
CC(CS)C(=O)N1C[C@@H](O)C[C@H]1C(=O)O (stereo not given in full)	–	40 mmHg	ID50 [5]: 0.367 mg/kg
CC(CS)C(=O)N1CC2(C[C@H]1C(=O)O)OCCO2 (stereo not given in full)	1	43 mmHg	ID50 [8]: 0.065 mg/kg
CCOCCO[C@@H]1C[C@@H](C(=O)O)N(C(=O)C(C)CS)C1 (stereo not given in full)	–	45 mmHg	ID50 [5]: 0.372 mg/kg
CO[C@H]1C[C@@H](C(=O)O)N(C(=O)C(C)CS)C1 (stereo not given in full)	0.53	60 mmHg	ID50 [5]: 0.073 mg/kg
O=C(O)[C@@H]1CC2(CN1C(=O)CCS)SCCCS2	1	19 mmHg	ID50 [8]: 0.01 mg/kg
COC1(OC)C[C@@H](C(=O)O)N(C(=O)C(C)CS)C1 (stereo not given in full)	0.9	–	–
CC(CS)C(=O)N1CC2(C[C@H]1C(=O)O)SCCCS2 (stereo not given in full)	1.07	–	ID50 [8]: 0.048 mg/kg
CC(CS)C(=O)N1C[C@H](OCCOc2ccccc2)C[C@H]1C(=O)O (stereo not given in full)	–	9 mmHg	ID50 [6]: inactive
C[C@H](CS)C(=O)N1CC2(C[C@H]1C(=O)O)SCCS2	4	–	SHR delta blood pressure (Rattus norvegicus [9]): 17 dec; Delta blood pressure (Rattus norvegicus [11]): 43 mmHg
O=C(O)[C@@H]1CC2(CN1C(=O)CCS)SCCS2	2.6	38 mmHg	ID50 [8]: 0.078 mg/kg
CO/N=C1\C[C@@H](C(=O)O)N(C(=O)C(C)CS)C1 (stereo not given in full)	1	–	–
CC(CS)C(=O)N1C[C@H](F)C[C@H]1C(=O)O (stereo not given in full)	–	53 mmHg	ID50 [6]: inactive
CC(CS)C(=O)N1C[C@H](O)C[C@H]1C(=O)O (stereo not given in full)	–	48 mmHg	ID50 [5]: 0.253 mg/kg
CC(CS)C(=O)N1C[C@H](OCc2ccccc2)C[C@H]1C(=O)O (stereo not given in full)	–	47 mmHg	ID50 [5]: 0.508 mg/kg
CC(CS)C(=O)N1C[C@@H](N=[N+]=[N-])C[C@H]1C(=O)O (stereo not given in full)	0.54	–	–
CC(CS)C(=O)N1CC2(C[C@H]1C(=O)O)SCCS2 (stereo not given in full)	1.26	34 mmHg	SHR delta blood pressure (Rattus norvegicus [12]): 35 dec; ID50 [8]: 0.026 mg/kg; SHR delta blood pressure (Rattus norvegicus [9]): 22 dec
CS[C@H]1C[C@@H](C(=O)O)N(C(=O)C(C)CS)C1 (stereo not given in full)	–	–	ID50 [5]: 0.398 mg/kg
COC1=C[C@@H](C(=O)O)N(C(=O)C(C)CS)C1 (stereo not given in full)	–	52 mmHg	ID50 [6]: inactive
